In the library only some 2.3% were active in any assay of this set; here they are far more common.
TRPC4 block: blocks the mouse TRPC4 cation channel | Q9QUQ5 | HEK293 TRPC4beta/mu-opioid, DAMGO-evoked Fluo4 calcium flux; stronger effect = lower value | B-score at 10 µM | 0.39% of 300,000 active | AID 2247;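 active = B-score over 3 SD under the library average, no early fluorescence shift, positive overall ratio signal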
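Assay system: HEK293 cells with stable TRPC4beta plus mu-opioid receptor expression; Probe or stimulus: DAMGO in two steps, submaximal then maximal; Dosing: single-point compound dosing; Measured by: Fluo4 calcium-dye fluorescence, kinetic read; Read-out basis: B score from integrated Fluo4 fluorescence ratio.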
TRPC6 inhibitor: blocks the mouse TRPC6 cation channel; Q61143; HEK293-TRPC6, membrane potential dye, ACh-evoked depolarization; stronger effect = lower value; B-score at 10 µM; 1.1% of 310,000 active;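 active = B-score under library mean minus 3 SD, initial fluorescence not abnormally high, positive integrated signal ratio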;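 note: B-score derived from integrated fluorescence ratio over the kinetic read; more negative B-score means stronger inhibition of depolarization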
Target sequence (Q61143 whole entry, looked up): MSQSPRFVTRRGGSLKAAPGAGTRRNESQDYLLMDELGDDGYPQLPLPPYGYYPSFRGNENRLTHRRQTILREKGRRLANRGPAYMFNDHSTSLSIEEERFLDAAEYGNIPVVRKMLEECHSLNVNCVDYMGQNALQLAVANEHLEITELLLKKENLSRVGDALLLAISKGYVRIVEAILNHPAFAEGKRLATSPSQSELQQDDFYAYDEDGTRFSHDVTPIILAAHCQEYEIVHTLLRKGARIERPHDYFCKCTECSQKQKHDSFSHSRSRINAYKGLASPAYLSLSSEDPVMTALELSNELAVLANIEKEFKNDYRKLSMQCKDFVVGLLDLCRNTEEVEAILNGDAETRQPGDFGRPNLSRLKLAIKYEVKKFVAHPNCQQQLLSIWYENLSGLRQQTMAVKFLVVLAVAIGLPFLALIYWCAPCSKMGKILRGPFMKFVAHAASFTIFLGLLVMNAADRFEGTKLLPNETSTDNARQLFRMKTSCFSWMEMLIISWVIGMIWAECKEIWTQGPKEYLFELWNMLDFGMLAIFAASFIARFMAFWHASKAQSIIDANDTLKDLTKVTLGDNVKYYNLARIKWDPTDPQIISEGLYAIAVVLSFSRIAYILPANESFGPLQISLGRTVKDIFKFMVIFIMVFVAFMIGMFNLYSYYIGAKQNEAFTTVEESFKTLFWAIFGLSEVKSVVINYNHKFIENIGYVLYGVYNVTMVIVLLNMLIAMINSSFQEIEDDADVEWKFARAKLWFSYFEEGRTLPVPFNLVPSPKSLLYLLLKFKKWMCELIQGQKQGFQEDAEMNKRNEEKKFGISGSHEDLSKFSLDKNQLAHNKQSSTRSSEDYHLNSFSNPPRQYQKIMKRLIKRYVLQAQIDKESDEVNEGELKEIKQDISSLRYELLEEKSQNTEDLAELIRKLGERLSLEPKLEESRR
TRPC4 potent: allosterically enhances the mouse TRPC4 cation channel; AID 2227; B-score at 10 µM; 0.42% of 310,000 active; HEK293 TRPC4beta/mu-opioid, DAMGO EC20, Fluo-4 Ca2+ flux; stronger effect = higher value;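 active = B-score of calcium response area above 5 SD of library B-scores, with initial fluorescence ratio within 5 SD of library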;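 note: B-score of integrated fluorescence ratio over time as area under calcium response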
TRPC4 agonist: opens the mouse TRPC4 cation channel; B-score at 10 µM; HEK293 TRPC4beta/mu-opioid, Fluo4 calcium fluorescence; stronger effect = higher value; 0.49% of 310,000 active; AID 2237; Q9QUQ5;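 active = B-score above 5 SD of library B-scores, and initial fluorescence ratio not above library mean plus 5 SD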;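 note: positive B-score marks a calcium rise read as TRPC4 activation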
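Material: TRPC4beta and mu-opioid receptor HEK293 stable cells | Incubation: 45 min room-temperature Fluo4 loading, 110 s read | Detection: Kinetic Fluo4 calcium fluorescence | Measure: Integrated baseline-normalised fluorescence ratio, converted to per-well B score | Benchmarks: Low control buffer alone, high control maximal DAMGO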
TRPC6 act: activates the mouse TRPC6 cation channel; Q61143; HEK293-TRPC6 membrane potential dye fluorescence; stronger effect = higher value; B-score at 10 µM; 0.13% of 310,000 active;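 active = B-score of the integrated fluorescence ratio above library mean plus 3 SD, and starting fluorescence ratio within library mean plus 5 SD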;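 note: higher score means more depolarization so channel activation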
TRPC4 sel inh 2: second selectivity test of TRPC6 inhibitors: effect on mouse TRPC4; shares compounds with TRPC6 inhibitor; HEK293 TRPC4/MOR, membrane potential dye fluorescence; channel activated by saturating DAMGO dose; inhibition, % at 10 µM; 42% of 920 active; AID 2776;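 active = compounds whose fluorescence signal differed from control wells by over 3 SD, either direction, in both duplicate plates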
TRPC4 spec: selectivity of TRPC6 inhibitors: effect on mouse TRPC4; shares compounds with TRPC6 inhibitor; HEK293 TRPC4/mu-opioid, membrane potential fluorescence; activity change, negative = inhibition, % at 10 µM; 61% of 920 active; AID 2777;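 active = rise or fall in signal beyond 3 SD of buffer-only wells in both replicate plates, either sign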;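 note: integrated kinetic ratio of fluorescence range over baseline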
HEK293 MPD ctr 2-1: second counter-screen for TRPC6 inhibitors: parental HEK293 cells | 31% of 920 active | signal change vs control, % at 10 µM | parental HEK293 membrane potential dye fluorescence; maximal acetylcholine challenge after compound addition | shares compounds with TRPC6 inhibitor | AID 2779;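 active = membrane potential signal moving either way by over 3 SD of the maximum-effect control, in both duplicate plates, meaning non-specific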
HEK293 MPD ctr-1: checks TRPC6 inhibitor effects in parental HEK293 cells | membrane potential signal change, % at 10 µM | 60% of 920 active | parental HEK293 membrane potential dye fluorescence | AID 2780 | shares compounds with TRPC6 inhibitor;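 active = membrane potential signal shifting up or down by more than 3 SD of buffer-only wells, on both duplicate plates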
HEK293 MPD ctr-2: counter-screen for TRPC6 modulators: effect in parental HEK293 cells; shares compounds with TRPC6 inhibitor; membrane potential dye fluorescence; membrane potential signal change, % at 10 µM; 51% of 2,400 active;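 active = membrane potential signal moves up or down beyond 5 SD from buffer-only wells, on both duplicate plates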
HEK293 MPD ctr 2-2: second counter-screen for TRPC6 modulators: effect in parental HEK293 cells; 14% of 2,400 active; AID 488926; inhibition, % at 10 µM; shares compounds with TRPC6 inhibitor; membrane potential dye fluorescence; after compound, maximal acetylcholine stimulation;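 active = membrane potential signal drops by more than 5 SD from the mean control signal, in both duplicate plates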;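 note: plate controls were acetylcholine ECmax control wells for no effect and buffer only wells for full effect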
TRPC4 ctr mod: selectivity of TRPC6 modulators against mouse TRPC4 | shares compounds with TRPC6 inhibitor | HEK293 TRPC4/mu-opioid, membrane potential fluorescence | percent change from control (negative = decrease, positive = increase), % at 10 µM | 69% of 2,400 active;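 active = membrane potential signal moved up or down beyond 5 SD of buffer control wells, in both duplicate plates, actives on both sides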;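 note: plate controls were assay buffer wells for no effect and DAMGO maximal-effect wells for full effect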
TRPC4 ctr inh 2: second selectivity test of TRPC6 modulators against mouse TRPC4 | shares compounds with TRPC6 inhibitor | HEK293 TRPC4/mu-opioid, membrane potential dye fluorescence; stimulated with maximal-effect DAMGO | inhibition, % at 10 µM | 55% of 2,400 active;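 active = drop in membrane potential signal beyond 5 SD of the control wells in both duplicate plates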;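 note: TRPC4 counter screen for TRPC6 hits run under conditions tuned for TRPC6 not TRPC4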
TRPC6 inh conf: mouse TRPC6 inhibitor confirmation; shares compounds with TRPC6 inhibitor; HEK293-TRPC6, membrane potential dye, ACh-evoked depolarization; inhibition, % at 10 µM; 43% of 3,300 active; AID 488960;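 active = fluorescence ratio falls more than 5 SD below the full-stimulation control mean, in both duplicate runs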;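 note: integrated fluorescence ratio of peak minus minimum over baseline after agonist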
TRPC6 act confirm: confirmation of mouse TRPC6 activators; shares compounds with TRPC6 inhibitor; 11% of 2,800 active; HEK293-TRPC6 membrane potential dye fluorescence, FDSS; activation, % at 10 µM;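 active = ratio signal rise beyond 5 SD above unstimulated control wells' mean, seen in both duplicate runs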;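 note: plate controls were buffer EC0 wells for no effect and acetylcholine ECmax response for full effect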
* = called active by the depositor; i = inactive; x = not tested or not shown.

SMILES | TRPC4 block | TRPC6 inhibitor | TRPC4 potent | TRPC4 agonist | TRPC6 act | HEK293 MPD ctr-2 | HEK293 MPD ctr 2-2 | TRPC4 ctr mod | TRPC4 ctr inh 2 | TRPC6 inh conf | TRPC6 act confirm | others
NCCCC(=O)N1c2ccccc2Sc2ccc(Cl)cc21 | i | -5.28* | i | i | i | i | i | i | 54.0%* | 64.0%* | i
Cc1ccc(C(=O)Nc2nnc(S(=O)(=O)N3CCC(C)CC3)s2)cc1 | i | i | i | i | i | x | x | x | x | x | x
COc1ccc2nc(C)cc(N3CCN(c4ccccc4)CC3)c2c1 | i | -5.11* | i | i | i | -174.5%* | i | -41.0%* | 68.5%* | i | i
Cc1cc(NCCCN2CCOCC2)n2nc(C)c(-c3ccccc3)c2n1 | i | -6.06* | i | i | i | -171.0%* | i | -31.0%* | 38.0%* | i | i
CN1CCN(C(=O)c2cc([N+](=O)[O-])ccc2Cl)CC1 | i | i | i | i | i | x | x | x | x | x | x
CSc1nsc(SCC(=O)NCc2ccc(C)cc2)n1 | i | i | i | i | i | x | x | x | x | x | x
CCNC(=O)C(=O)NCC(c1cccs1)S(=O)(=O)c1ccc(C)cc1 (stereo not drawn) | i | i | i | i | i | x | x | x | x | x | x
O=C1CC(c2ccco2)Cc2nc(Nc3nc(-c4ccccc4)c4ccccc4n3)ncc21 (stereo not drawn) | i | i | i | i | i | x | x | x | x | x | x
COc1cccc2c(Cl)c(CC=C(Cl)Cl)c(C)nc12 | i | i | i | i | i | x | x | x | x | x | x
Cc1cc(N2CCN(C)CC2)nc(N2CCOCC2)n1 | i | -5.71* | i | i | i | -246.0%* | i | -44.5%* | 31.0%* | i | i
CC(=O)Nc1ccc(Nc2cc(C)nc3ccccc23)cc1 | i | i | i | i | i | x | x | x | x | x | x
CN(CC(=O)Nc1ccccc1C(F)(F)F)C(=O)c1ccc(-c2ccc(Cl)cc2)o1 | i | i | i | i | i | x | x | x | x | x | x
CCN(CC)S(=O)(=O)c1ccc(NC(=O)CNC2CCCCC2)cc1 | i | -5.28* | i | i | i | i | i | i | 57.5%* | 46.0%* | i
CCCC(C)C(=O)Nc1nc(C)c(-c2csc(Nc3ccc(Cl)cc3)n2)s1 (stereo not drawn) | i | -6.01* | i | i | i | i | i | i | i | i | i
CC(NC(=O)C1CCN(S(=O)(=O)c2ccc3nc4c(c(C(=O)O)c3c2)CCCC4)CC1)c1ccccc1 (stereo not drawn) | i | i | i | i | i | x | x | x | x | x | x
O=c1[nH]c(-c2ccccc2)c(-c2ccccc2)o1 | i | i | i | i | i | x | x | x | x | x | x
COC(=O)c1[nH]c2ccc(Br)cc2c1NC(=O)CN1CCCc2ccccc21 | i | i | i | i | i | x | x | x | x | x | x
N=c1sccn1CC(=O)Nc1ccccc1Oc1ccccc1 | -6* | -5.07* | i | i | i | i | i | i | 75.5%* | i | i
CC1CCN(C2=C(NS(=O)(=O)c3ccc(Cl)cc3)C(=O)c3ccccc3C2=O)CC1 | i | -6.49* | i | i | i | i | i | -10.5%* | 51.5%* | i | i
CCCCCCC(=O)N1CCC(c2nc3c(nnn3Cc3ccccc3Cl)c(=O)[nH]2)CC1 | i | -10.7* | i | i | 14.3* | 131.0%* | i | 22.5%* | i | 73.5%* | 127.0%*
Cc1cc(C)n2c(nc3ccccc32)c1C(=O)NN | i | i | i | i | i | x | x | x | x | x | x
Cc1ccc(-n2ncc(C(=O)Nc3cc(Cl)cc(Cl)c3)c2C2CCNCC2)cc1C | i | -6.87* | i | i | i | x | x | x | x | i | i | TRPC4 sel inh 2=63.5%*;TRPC4 spec=-12.1%*;HEK293 MPD ctr 2-1=i;HEK293 MPD ctr-1=i
COc1ccccc1Nc1nc(NCCO)c2ccccc2n1 | i | i | i | i | i | x | x | x | x | x | x
CSc1ccc(S(=O)(=O)NCC(=O)OCC(=O)N(Cc2ccccc2)C(C)C)cc1[N+](=O)[O-] | i | i | i | i | i | x | x | x | x | x | x
COc1ccc(/C=C(\C#N)C(=O)N2COCC2(C)C)cc1 | i | i | i | i | i | x | x | x | x | x | x
OCCN1CCN(c2ncnc3sc(-c4ccccc4)cc23)CC1 | i | -6.21* | i | i | i | i | i | -9.5%* | 35.5%* | i | i
Oc1ccc(CCNc2c3ccccc3nc3ccccc23)cc1O | i | -4.99* | i | i | i | -91.5%* | i | -13.5%* | i | i | i
O=C(O)c1ccc2c(c1)C(=O)N(c1nccs1)C2=O | i | i | i | i | i | x | x | x | x | x | x
CN1Cc2sc(NC(=S)NC(=O)c3ccccc3)c(C#N)c2CC1(C)C | i | -5.2* | i | i | 20.9* | 168.5%* | i | 23.5%* | i | i | 40.0%*
Cc1nnc(SCCn2c(N3CCN(C)CC3)nc3c2c(=O)n(C)c(=O)n3C)s1 | i | -13* | i | i | i | -231.0%* | 96.5%* | -35.0%* | 59.0%* | 72.0%* | i

Screens from PubChem.
